Assay results as given in the array DNA melting data of Ke et al. (doi:10.1101/2024.01.08.574731).

What was measured:
[1] = folding enthalpy; higher = less favourable; fluorescence melt of hairpins on a sequencing array, two-state fit; conditions: sodium 0.088 M
Summary of the method: (§1)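 Melting temperature and folding enthalpy were derived from bootstrapped two-state fits. The fitted temperatures were raised by 9.35 °C to agree with UV melts, and four replicates were combined by inverse variance. The underlying data were Cy3 fluorescence images of library hairpins, with annealed Cy3 and quencher oligos, on a sequenced MiSeq flow cell in 50 mM Na-HEPES pH 8.0, 25 mM NaCl, taken in 2.5 °C steps up to 60 °C, normalised to pre-quench Cy3 and to control constructs.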

[2] = melting temperature; fluorescence melt of hairpins on a sequencing array, two-state fit, raised by 9.35 °C to match UV melts; conditions: sodium 0.088 M
Summary of the method: as §1

Row | Sequence | folding enthalpy [1] | Tm [2]
1 | GCATTTGGAAACAAACGC ((.((((....)))).)) | -126 kJ/mol | 37.2 °C
2 | GCATTTGGAAACGAATGC (((((.(....).))))) | -175 kJ/mol | 49 °C
3 | GCATTTTCGAAAGAATGC (((..(((....)))))) | -119 kJ/mol | 35.5 °C
4 | GCCAAACGAAAGTTCGGC (((.(((....))).))) | -154 kJ/mol | 51.3 °C
5 | GCCAACACGAAAGTGGGC (((..(((....)))))) | -104 kJ/mol | 52.7 °C
6 | GCCAACCCGAAAGGGGGC (((..(((....)))))) | -78.6 kJ/mol | 51.8 °C
7 | GCCAACCGAAAGGTGGGC (((.(((....))).))) | -170 kJ/mol | 68.4 °C
8 | GCCAACGAAAGTTAGGGC ((((((....)))..))) | -98.4 kJ/mol | 46.6 °C
9 | GCCAACGAAAGTTATGGC ((((((....)))..))) | -129 kJ/mol | 45.7 °C
10 | GCCAACGGAAACGTCAGC ((..(((....)))..)) | -50.8 kJ/mol | 28.3 °C
11 | GCCAAGAAATTGGC (((((....))))) | -90.6 kJ/mol | 52.3 °C
12 | GCCAAGCCGAAAGGCGGC (((..(((....)))))) | -67.3 kJ/mol | 64.2 °C
13 | GCCAAGCGAAAGCCGGGC (((..((....))..))) | -93.5 kJ/mol | 57.7 °C
14 | GCCAAGCGAAAGCGGGGC (((..((....))..))) | -120 kJ/mol | 68.3 °C
15 | GCCAAGCGAAAGCGTTGC ((.(.((....)).).)) | -48.4 kJ/mol | 40.1 °C
16 | GCCAAGCGAAAGCTTTGC ((.((((....)))).)) | -89.6 kJ/mol | 53.4 °C
17 | GCCAAGGGAAACCCTAGC ((.(.((....)).).)) | -73.6 kJ/mol | 28.8 °C
18 | GCCAATGAAAATTGGC ((((((....)))))) | -128 kJ/mol | 59.9 °C
19 | GCCAATGGAAACATTAGC ((.((((....)))).)) | -72.9 kJ/mol | 32.1 °C
20 | GCCAATGGAAACGTTGGC (((((.(....).))))) | -206 kJ/mol | 53.7 °C
21 | GCCACCCGAAAGGGAGGC (((.(((....))).))) | -185 kJ/mol | 67.8 °C
22 | GCCACCCGAAAGGGGGC (((.(((....)))))) | -95.4 kJ/mol | 68.5 °C
23 | GCCACCGAAAGGTCAGGC ((((((....)))..))) | -96.8 kJ/mol | 48.4 °C

Row | Sequence | folding enthalpy [1] | Tm [2]
24 | GCCACCGAAAGGTGCGGC ((((((....)))..))) | -54.9 kJ/mol | 60.8 °C
25 | GCCACCGAAAGGTGTGGC ((((((....)))..))) | -73.4 kJ/mol | 58.2 °C
26 | GCCACCGAAAGGTTAGGC ((((((....)))..))) | -107 kJ/mol | 51.1 °C
27 | GCCACCGAAAGGTTTGGC ((((((....)))..))) | -111 kJ/mol | 48.7 °C
28 | GCCACCGGAAACGGCAGC ((..(((....)))..)) | -65.2 kJ/mol | 31 °C
29 | GCCACCGGAAACGGTAGC ((.((((....)))).)) | -88.9 kJ/mol | 48.1 °C
30 | GCCACGCCGAAAGGCGGC (((..(((....)))))) | -30.5 kJ/mol | 48.3 °C
31 | GCCACGCGAAAGCATGGC ((((.((....)).)))) | -138 kJ/mol | 66.8 °C
32 | GCCACGCGAAAGCCGGGC (((..((....))..))) | -101 kJ/mol | 58 °C
33 | GCCACGCGAAAGCCTCGC ((.(.((....)).).)) | -32.1 kJ/mol | 27 °C
34 | GCCACGCGAAAGCGCAGC ((..(((....)))..)) | -44.3 kJ/mol | 43.6 °C
35 | GCCACGCGAAAGCGGTGC ((..(((....)))..)) | -55.7 kJ/mol | 50.1 °C
36 | GCCACGCGAAAGCTCGGC (((..((....))..))) | -91.9 kJ/mol | 51.2 °C
37 | GCCACGCGAAAGCTGGGC (((..((....))..))) | -113 kJ/mol | 60 °C
38 | GCCACGCGAAAGCTTCGC ((.(.((....)).).)) | -29.4 kJ/mol | 33.6 °C
39 | GCCACGGGAAACCGCGAC (.(.(((....))).).) | -50.8 kJ/mol | 29.1 °C
40 | GCCACGGGAAACCGTGAC (.(((((....))))).) | -69.1 kJ/mol | 51.1 °C
41 | GCCACGGGAAACTGTGGC (((((.(....).))))) | -181 kJ/mol | 63.2 °C
42 | GCCACTGCGAAAGCAGGC (((..(((....)))))) | -37.2 kJ/mol | 46 °C
43 | GCCACTGGAAACAGCGAC (.(.(((....))).).) | -58.3 kJ/mol | 26 °C
44 | GCCAGACGAAAGTCAGGC (((.(((....))).))) | -136 kJ/mol | 64.8 °C
45 | GCCAGCCCGAAAGGGGGC (((..(((....)))))) | -61.5 kJ/mol | 55.3 °C
46 | GCCAGCCGAAAGGCCGGC (((.(((....))).))) | -115 kJ/mol | 68.4 °C

Row | Sequence | folding enthalpy [1] | Tm [2]
47 | GCCAGCGAAAGCTAGGC ((((((....))).))) | -108 kJ/mol | 66 °C
48 | GCCAGCGAAAGCTCAGGC ((((((....)))..))) | -127 kJ/mol | 49.9 °C
49 | GCCAGCGAAAGCTGCGGC ((((((....)))..))) | -54.3 kJ/mol | 61.4 °C
50 | GCCAGCGAAAGCTGTGGC ((((((....)))..))) | -63.1 kJ/mol | 56.6 °C
51 | GCCAGGACGAAAGTCGGC (((..(((....)))))) | -114 kJ/mol | 52.6 °C
52 | GCCAGGCGAAAGCAGGGC (((..((....))..))) | -134 kJ/mol | 64 °C
53 | GCCAGGCGAAAGCCCAGC ((..(((....)))..)) | -56.6 kJ/mol | 40.2 °C
54 | GCCAGGCGAAAGCTGGGC (((..((....))..))) | -113 kJ/mol | 62.9 °C
55 | GCCAGGGAAACCTGGC ((((((....)))))) | -156 kJ/mol | 69.2 °C
56 | GCCAGGGGAAACCCCAGC ((..(((....)))..)) | -90 kJ/mol | 38.3 °C
57 | GCCAGTACGAAAGTAGGC (((..(((....)))))) | -99.5 kJ/mol | 43.4 °C
58 | GCCAGTCGAAAGACCGGC (((.(((....))).))) | -152 kJ/mol | 55.3 °C
59 | GCCATAGCGAAAGCTGGC (((..(((....)))))) | -107 kJ/mol | 56.5 °C
60 | GCCATAGGAAACTACGGC (((.(((....))).))) | -125 kJ/mol | 40.6 °C
61 | GCCATAGGAAACTATGAC (.(((((....))))).) | -76.2 kJ/mol | 34.1 °C
62 | GCCATCGAAAGATCGGC ((((((....))).))) | -104 kJ/mol | 48.2 °C
63 | GCCATCGAAAGATGTGGC ((((((....)))..))) | -97.9 kJ/mol | 46.6 °C
64 | GCCATCGGAAACAATGGC (((((.(....).))))) | -124 kJ/mol | 44.7 °C
65 | GCCATCGGAAACGATAGC ((.((((....)))).)) | -90.2 kJ/mol | 45 °C
66 | GCCATCGGAAACGGTGGC ((((.((....)).)))) | -195 kJ/mol | 59.3 °C
67 | GCCATGCGAAAGCAATGC ((..(((....)))..)) | -52.7 kJ/mol | 41.3 °C
68 | GCCATGCGAAAGCACCGC ((..(((....)))..)) | -37 kJ/mol | 24.1 °C
